HTRA1 inh: inhibitors of human serine peptidase HTRA1 | Q92743 | recombinant HTRA1, FP-rhodamine activity-based probe, fluorescence polarization | inhibition, % at 5.96 µM | actives 0.5% (n = 340,000); in the data active means inhibition above about 36%;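 further: 0% = enzyme with DMSO and 100% = wells lacking enzyme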
Target sequence (Q92743 whole entry, looked up): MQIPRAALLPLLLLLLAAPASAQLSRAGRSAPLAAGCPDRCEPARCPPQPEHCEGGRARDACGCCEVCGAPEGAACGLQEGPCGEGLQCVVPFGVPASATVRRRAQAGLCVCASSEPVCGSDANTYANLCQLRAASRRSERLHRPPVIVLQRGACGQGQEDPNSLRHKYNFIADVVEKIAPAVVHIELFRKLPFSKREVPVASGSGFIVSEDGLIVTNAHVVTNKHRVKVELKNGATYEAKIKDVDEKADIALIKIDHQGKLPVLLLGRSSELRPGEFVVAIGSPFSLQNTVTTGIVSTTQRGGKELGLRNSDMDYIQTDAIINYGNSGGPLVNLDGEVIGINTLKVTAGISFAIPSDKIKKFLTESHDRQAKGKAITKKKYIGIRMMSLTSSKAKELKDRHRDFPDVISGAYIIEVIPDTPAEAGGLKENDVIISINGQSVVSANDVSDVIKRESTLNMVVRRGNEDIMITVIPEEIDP
TCR-CD3 inh: human TCR-CD3 binding inhibition; TAMRA-labeled TCR probe fluorescence, biochemical; inhibition, % at 9.4 µM; actives 0.37% (n = 360,000); AID 651800; in the data active means inhibition above about 19%;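 further: recombinant mutant TCR 2C K166C tagged with TAMRA read by polarization; 0% = receptor in buffer alone and 100% = receptor with positive control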
SIAE inh: inhibitors of human sialic acid acetylesterase SIAE; Q9HAT2; SIAE FP-Rh probe binding, fluorescence polarization; inhibition, % at 9.66 µM; actives 0.69% (n = 370,000); AID 1053197;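 active means inhibition above a cutoff: mean of compounds within the control limits plus 3 SD of those, cut at about 17% in these data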;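 further: 0% = plate median of compound wells and 100% = probe without SIAE protein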
DDE Tn7 FP inh: disrupts Tn7 cyclic peptide binding to fibrin D-Dimer-E complex; P02675; FP displacement of FITC-Tn7 peptide from fibrin DD(E); 0% = median of compound wells per plate; inhibition, % at 8.3 µM; actives 0.13% (n = 370,000);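 active means inhibition above the mean of compounds falling within the control limits plus 3 SD of them, cut at about 14% in these data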;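 further: 0% = plate median of compound wells and 100% = 10 µM Aha-Tn7 peptide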
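Also added: labelled Tn7 tracer, 0.1 µM; Assay system: human fibrin DD(E) protein; Amount: 2 µM fibrin DD(E); Schedule: 10 min compound pre-incubation, 3 h probe incubation at room temperature; Repeats: one replicate per compound; Read-out basis: percent inhibition; Measured by: fluorescence polarization of the labelled Tn7 tracer.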
mABHD4 FP: inhibits mouse alpha/beta hydrolase domain 4; Q8VD66; purified mABHD4, FP-Rh probe fluorescence polarization; inhibition, % at 8.92 µM; actives 0.54% (n = 370,000);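 active means inhibition exceeding the mean over every tested compound plus 3 SD, cut at about 30% in these data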;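 further: 0% = plate median of compound wells and 100% = S159A mutant with DMSO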
Target sequence (Q8VD66 whole entry, looked up, the tested form may be a part): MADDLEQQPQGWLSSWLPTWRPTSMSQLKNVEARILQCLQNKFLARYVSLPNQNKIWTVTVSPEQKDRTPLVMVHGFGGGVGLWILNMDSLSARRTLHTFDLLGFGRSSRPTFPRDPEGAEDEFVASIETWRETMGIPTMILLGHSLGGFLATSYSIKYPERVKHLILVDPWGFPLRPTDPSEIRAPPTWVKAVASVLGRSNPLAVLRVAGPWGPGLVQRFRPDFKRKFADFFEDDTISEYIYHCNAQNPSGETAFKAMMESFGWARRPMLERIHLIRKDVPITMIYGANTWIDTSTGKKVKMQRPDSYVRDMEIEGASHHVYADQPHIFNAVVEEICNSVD
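assay system = mABHD4 protein | compound dosing = single nominal dose of 8.92 µM, 0.89% DMSO final | read-out basis = percent inhibition of probe binding, normalized to plate controls | schedule = Enzyme–compound pre-incubation 45 min, then probe 60 min, both 25 °C | detection = fluorescence polarization, excitation 525 nm, emission 598 nm, BODIPY TMR filters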
DDE Tn6 FP inh: DD(E)-Tn6 binding inhibition, primary FP screen. P02675. Fibrin DD(E) TRITC-Tn6 fluorescence polarization displacement. inhibition, % at 8.3 µM. actives 0.21% (n = 370,000);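 active means inhibition above a per-campaign cutoff: mean of compounds within control limits plus 3 SD, cut at about 15% in these data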;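 further: 0% = median of all compound wells on the plate and 100% = blocking peptide control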
mABHD4 conf: ABHD4 (mouse) inhibition, FP confirmation; shares compounds with mABHD4 FP; purified mABHD4, FP-Rh probe fluorescence polarization; inhibition, % at 8.92 µM; actives 55% (n = 1,800); AID 720658;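 active means mean inhibition across replicates above the hit cutoff set in the primary screen, cut at about 30% in these data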;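 further: 0% = wild-type ABHD4 with DMSO and 100% = catalytically dead S159A mutant with DMSO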
* hit, by the source's call; nt = no result shown. Shown are actives, neighbours in structure and some others; about 1.8% of the full set was active somewhere.

SMILES | HTRA1 inh | TCR-CD3 inh | SIAE inh | DDE Tn7 FP inh | mABHD4 FP | DDE Tn6 FP inh | mABHD4 conf
CN(c1ccc(O)cc1)c1nc(O)c(C2=c3ccccc3=NC2=O)s1 | 7.0 | -2.8 | 2.3 | -2.2 | 43.1* | -5.2 | 64.9*
N#CCCCC1(CCCC#N)OCCO1 | -2.8 | 3.2 | 2.3 | 9.8 | -3.0 | -9.8 | nt
COc1ccc(C(N)c2csc(Nc3ccc(C(F)(F)F)cn3)n2)cc1 (stereo not drawn) | nt | -0.6 | 4.2 | -0.3 | 34.1* | -9.8 | 25.3
CC(C)(O)C#Cc1ccc(CN2CCN(Cc3ccsc3)C(CCO)C2)s1 (stereo not drawn) | 5.2 | 6.9 | 2.0 | -6.3 | 93.1* | -0.6 | -3.4
CCCCOc1cccc(OCC(=O)Nc2nc3ccccc3[nH]2)c1 | -7.3 | 1.8 | -2.8 | 5.8 | 43.4* | -2.9 | 26.3
Cc1ccccc1-c1nc2ccccc2c(=O)n1/N=C/c1ccccc1[N+](=O)[O-] | -4.7 | -1.2 | 0.1 | 5.4 | -2.9 | 4.5 | nt
O=C(O)c1cc(-c2c[nH]c3ccccc23)nc2ccc3ccccc3c12 | -10.5 | 2.4 | -3.1 | 2.1 | 30.8* | -9.4 | 16.4
Cc1cc(C(C)(C)CC(C)(C)C)ccc1OCCOCC[N+](C)(C)Cc1ccccc1 | 24.6 | 4.6 | 3.1 | -0.1 | 35.7* | -0.1 | 45.4*
COc1cccc(C(=O)CC(=O)C(=O)Nc2cc(OC)ccc2OC)c1 | 2.5 | -6.5 | 2.1 | 0.2 | 31.9* | -2.9 | 7.8
OCCNc1nc(Nc2ccc(Br)cc2)nc2ccccc12 | nt | -2.3 | 18.5* | -1.2 | 33.9* | 0.9 | 46.8*
O=C1Cc2cc(S(=O)(=O)N3CCN(c4ccc(C(=O)O)cc4)CC3)ccc2N1 | nt | 2.5 | -4.4 | 2.2 | 33.1* | 0.6 | 10.5
O=C(O)c1ccc(NS(=O)(=O)c2ccc3c(c2)C(=O)c2ccccc2C3=O)cc1 | nt | -3.6 | 4.7 | 5.7 | 36.2* | 1.9 | 58.0*
O=C(CSc1nnc(CNC(=O)c2cccc(C(F)(F)F)c2)o1)NC1CCCC1 | -1.7 | 3.8 | -1.8 | -9.9 | 2.2 | 2.7 | nt
CCCSC1=N/C(=C\c2ccc([N+](=O)[O-])o2)C(=O)S1 | 17.9 | 9.1 | 15.1 | 6.8 | 38.4* | 6.8 | 7.0
COC(=O)[C@]12C[C@H](CC(=O)NCCCCc3ccccc3)C(=O)N(Cc3cccc4ccccc34)C1=C[C@H](C(C)C)O[C@@H]2C1CC1 | nt | nt | -8.3 | -2.2 | -15.7 | -3.8 | nt
O=C(CNc1ccccc1)N/N=C/c1c(O)ccc2ccccc12 | 20.9 | -5.6 | 5.3 | -0.1 | 0.0 | -4.8 | nt
Cc1ccc(NC2=CC(=O)C(=O)c3ccccc32)cc1 | 8.6 | 2.6 | 8.7 | -4.1 | 37.8* | -12.4 | 21.7
Cc1ccc(S(=O)(=O)Nc2cc(C(=O)O)ccc2N2CCC(C)CC2)cc1C | nt | nt | 10.2 | 6.9 | 26.5 | 8.3 | nt
Cc1cccc(C(=O)NNC(=O)c2c(O)c3ccccc3n(C)c2=O)c1 | 2.3 | 14.7 | -5.2 | -5.3 | -0.9 | -5.5 | nt
Cc1ccc2c(c1)N1C(=O)c3ccccc3C1C1=C(CC(C)(C)CC1=O)N2 (stereo not drawn) | -3.4 | -5.3 | 0.1 | 4.3 | 30.4* | 3.9 | 45.8*
O=C(NCc1ccccc1)c1sc(=S)n2c1[nH]c(=O)c1ccccc12 | 9.9 | 2.7 | -16.6 | 2.2 | 32.3* | 5.2 | 42.4*
CC1(C)Oc2cc(N)c([N+](=O)[O-])cc2O1 | 7.2 | 3.4 | 6.3 | -5.8 | 41.2* | -5.6 | -10.9
COc1ccc(NC(=O)CN2C(=O)S/C(=C/c3cccn3-c3ccc(C(=O)O)cc3)C2=O)cc1 | -7.8 | 7.1 | -4.5 | 5.9 | 13.2 | -2.0 | nt
Nc1cc2c(cc1[N+](=O)[O-])-c1ccccc1C2=NO | 9.3 | -5.6 | -14.9 | -4.0 | 49.4* | -6.0 | 21.3
CCC(=O)N(Cc1ccco1)c1nc(-c2cc(OC)ccc2OC)cs1 | 7.5 | -3.4 | 1.7 | 10.5 | 49.1* | -6.7 | 57.8*
SMILES | HTRA1 inh | TCR-CD3 inh | SIAE inh | DDE Tn7 FP inh | mABHD4 FP | DDE Tn6 FP inh | mABHD4 conf
O=C(O)c1ccc(-c2nc(-c3ccccc3)c(-c3cccs3)[nH]2)cc1 | -1.7 | 8.1 | -2.5 | -3.6 | 0.0 | -3.2 | nt
Cc1ccc(NC(=O)Nc2ccccc2)cc1[N+](=O)[O-] | 1.7 | 1.5 | -0.1 | 4.9 | -3.1 | -3.6 | nt
COc1ccc(Cl)cc1NC(=O)CN(C)Cc1cccs1 | -21.5 | -5.8 | 1.8 | 1.8 | -3.0 | -2.6 | nt
COc1c(F)c(F)c(C(=O)Nc2ccc(N3CCN(C(C)=O)CC3)c(Cl)c2)c(F)c1F | -2.9 | -1.7 | -5.2 | -2.3 | 30.6* | -4.2 | 19.9
N#CCC(=O)Nc1ccc(C(=O)OCC(=O)Nc2ccccc2Sc2ccccc2)cc1 | nt | 9.1 | 7.5 | -0.5 | 52.3* | -8.8 | -77.0
O=C1NN(c2cccc(Br)c2)C(=O)/C1=C\c1ccccc1 | -4.3 | -0.2 | 6.5 | -0.4 | 37.2* | -0.3 | 3.5
Nc1ncnc2c1ncn2[C@@H]1O[C@H](C(=O)N[C@@H](CCc2ccccc2)C(=O)N2CCN(C(=O)C(F)(F)F)CC2)[C@@H](O)[C@H]1O | nt | 10.0 | 6.0 | -4.0 | 2.7 | 2.7 | nt
O=C(/C=C/c1ccc([N+](=O)[O-])cc1)/C=C/c1ccco1 | 32.6 | 1.4 | 10.2 | -2.3 | 38.5* | -7.7 | 32.8*
O=C(N1CCC(C(O)(c2ccccc2)c2ccccc2)CC1)n1ncc(C(O)(c2ccccc2)c2ccccc2)n1 | nt | nt | -6.9 | 9.5 | 69.9* | 0.8 | 68.5*
O=C(CC1SC(N2CCCCC2)=NC1=O)Nc1cccc(C(=O)NCc2ccc(F)cc2)c1 (stereo not drawn) | -8.4 | 2.3 | -3.5 | 5.5 | 2.9 | 8.4 | nt
COc1ccc(/C=N/NC(=O)c2nn(-c3ccc(Cl)cc3)c(=O)c3c(N)scc23)cc1 | 22.5 | -1.4 | 11.3 | -4.5 | 29.7* | 7.5 | 17.0
COC(=O)c1cc2c(c3c4cc(F)ccc4n(S(=O)(=O)c4ccccc4)c13)C(=O)N(Cc1ccc(N(C)C)cc1)C2 | nt | 4.4 | 7.2 | 5.0 | -2.2 | -6.3 | nt
NC(CO)C(=O)NNCc1ccc(O)c(O)c1O (stereo not drawn) | 7.5 | 16.3 | 13.1 | 6.5 | 36.8* | 1.3 | 21.3
Cc1cc(N2CCN(C(=O)Oc3ccc(C(F)(F)F)cc3)CC2)c2ccccc2n1 | nt | nt | -0.4 | -2.7 | 53.5* | -0.1 | 23.4
COc1ccc(C(=O)/C=C2\C(=O)Nc3ccc(Br)cc32)cc1 | -48.5 | -2.5 | 5.7 | -0.4 | 12.2 | -5.4 | nt
COC(=O)c1cc2c(c3c4cc(F)ccc4n(S(=O)(=O)c4cccc(C)c4)c13)C(=O)N(Cc1ccc(N(C)C)cc1)C2 | nt | -2.4 | 9.8 | -0.3 | 1.3 | -13.7 | nt
O=C(Cc1ccc(Cl)cc1)NCCCNC(=O)c1cccnc1 | 6.2 | -4.6 | -0.2 | 3.4 | -15.3 | 0.7 | nt
O=C(NCc1ccccc1)[C@H]1CCCN1 | nt | -7.4 | 0.3 | 5.0 | 2.3 | -3.5 | nt
C[C@@H]1ON(C)[C@H]2C[C@H]3c4[nH]c5c(-c6ccc(F)cc6)cccc5c4CCN3C(=O)[C@@H]12 | nt | -5.2 | 7.5 | 0.2 | -0.3 | 6.9 | nt
CCOc1ccccc1NC(=O)C(=O)CC(=O)c1cccc(OC)c1 | 6.3 | 0.6 | -7.1 | 6.8 | 8.7 | 3.2 | nt

Assay outcomes as filed in PubChem BioAssay.
